Results on seven molecules are retold here after publication PMC10245921 (bioRxiv, 2023).

Numbering of substitutions follows the chain as printed. Names may count otherwise. “And” between values parts separate entries of the source, which are not always exact repeats. Equal values may be shown once. Where no end group is shown, it is not given here. The star is where a group is joined. FITC = O=C1OC2(c3ccc(O)cc3Oc3cc(O)ccc32)c2ccc(NC(=S)*)cc21

B1: FITC-conjugated CD44 peptide (SRRRCGQKKKLVINSGNGAVEDYK-FITC) (peptide)
peptide: SRRRCGQKKKLVINSGNGAVEDYK(FITC)
B2: FERM domain of human MSN (1–345) H288A, 6His tag cleaved (domain or fragment)
chain: MPKTISVRVTTMDAELEFAIQPNTTGKQLFDQVVKTIGLREVWFFGLQYQDTKGFSTWLKLNKKVTAQDVRKESPLLFKFRAKFYPEDVSEELIQDITQRLFFLQVKEGILNDDIYCPPETAVLLASYAVQSKYGDFNKEVHKSGYLAGDKLLPQRVLEQHKLNKDQWEERIQVWHEEHRGMLREDAVLEYLKIAQDLEMYGVNYFSIKNKKGSELWLGVDALGLNIYEQNDRLTPKIGFPWSEIRNISFNDKKFVIKPIDKKAPDFVFYAPRLRINKRILALCMGNAELYMRRRKPDTIEVQQMKAQAREEKHQKQMERAMLENEKKKREMAEKEKEKIEREKE
B3: FERM domain of human MSN (1–345) L281R, 6His tag cleaved (domain or fragment)
chain: B2 chain with L281R, A288H

For one data set, the target named is MSN FERM domain (Homo sapiens, UniProt P26038). Nature of the data set: Surface plasmon resonance. The data set is classed as binding. Summed up:
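MSN FERM domain is amine-coupled to a CM5 chip in acetate pH 4, to 4000 RU. Multi-cycle kinetics use test compound at 0.5–8 μM. KD comes from a 1:1 binding model fit.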
In general terms: In SPR one partner is held on a chip, and binding of the other changes the refractive index at the surface.

The next data set has as its target MSN–CD44 interaction (Homo sapiens, UniProt P26038). Nature of the data set: MSN–CD44 TR-FRET assay. The class given is binding. The conditions noted are these: for IC50: IC50, confirmatory TR-FRET dose response, Fig. 4D, primary hits; for increase in potency relative to compound 2: MSN–CD44 TR-FRET. On the technique in general: Time-resolved FRET reads energy transfer from a long-lived donor to a nearby acceptor.

Data set [1] deals with LgBiT-MSN(T588D) and SmBit-CD44 (Homo sapiens, UniProt P26038, T558D). As to the kind of experiment: NanoBiT split luciferase assay in live cells. The data set is classed as cell-based. Put shortly:
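HEK293T cells (DMEM, 10% FBS, penicillin/streptomycin, 37 °C, 5% CO2) are seeded at 6000 cells/well. Next day they are transfected with CD44-SmBiT (C-terminal) and LgBiT-MSN(T558D) (N-terminal) plasmids, 20 ng and 5 ng, using Fugene HD; LgBiT-MSN(T558A) is the negative control. After 18 h, 2-fold dilutions of test compound (6.25–0.098 μM, DMSO) are added for 3 h. Nano-Glo Live Cell Reagent is added for 20 min at 37 °C, then luminescence is read. Two independent experiments.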

Data set [2] addresses GST-tagged MSN and Flag-tagged CD44 (Homo sapiens, UniProt P26038). As to the kind of experiment: GST-pull down assay in cell lysates. The class given is binding. The note with it: full length proteins in cell lysates. Put shortly:
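HEK293 cells co-express full-length GST-MSN and Venus-Flag-CD44; Venus marks CD44 expression. Lysates are diluted in 10 mM HEPES pH 7.5, 150 mM NaCl, 0.25% Triton X-100 with protease and phosphatase inhibitors. They are dose-treated with test compound in DMSO, rotating 1 h at 4 °C, then captured on GST resin for 1.5 h at 4 °C and washed three times. SDS-PAGE and immunoblotting detect Flag (CD44) and GST (MSN). Two experiments.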

A further data set deals with MSN (Homo sapiens, UniProt P26038). As to the kind of experiment: Thermal shift assay of MSN with compounds. The class given is binding. The note with it: two experiments. Put shortly:
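Precipitate is removed by centrifugation, then the mix is incubated 30 min at RT. Sypro Orange is added at 20x and the sample ramped 25→95 °C at 1 °C/min. Tm comes from a Boltzmann fit; ΔTm versus DMSO is averaged over two experiments.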

Data set [3] is described as follows: Solubility by nephelometry. The class given is physicochemical.
For a further data set, the target named is SYK-FCER1G (Homo sapiens, UniProt P43405). Nature of the data set: SYK TR-FRET counter screen. The data set is classed as binding.
Data set [4] deals with FERM domain of human MSN (residues 1–345), wild type, 6His tag cleaved (human, UniProt P26038 1-345). As to the kind of experiment: FRET or BRET.
The target in data set [5] is 6His-tagged FERM domain of human MSN (residues 1–345), wild type (human, UniProt P26038 1-345). Nature of the data set: FRET or BRET. A general note: In BRET a luciferase serves as donor, and the signal depends on an acceptor being close.
For data set [6], the target named is B1. As to the kind of experiment: FRET or BRET.
The mark [7] stands for this setting: IC50, CD44–MSN interaction in live cells (approximate), NanoBiT, live cells.

Sequence of GST-tagged MSN and Flag-tagged CD44 (P26038 whole entry): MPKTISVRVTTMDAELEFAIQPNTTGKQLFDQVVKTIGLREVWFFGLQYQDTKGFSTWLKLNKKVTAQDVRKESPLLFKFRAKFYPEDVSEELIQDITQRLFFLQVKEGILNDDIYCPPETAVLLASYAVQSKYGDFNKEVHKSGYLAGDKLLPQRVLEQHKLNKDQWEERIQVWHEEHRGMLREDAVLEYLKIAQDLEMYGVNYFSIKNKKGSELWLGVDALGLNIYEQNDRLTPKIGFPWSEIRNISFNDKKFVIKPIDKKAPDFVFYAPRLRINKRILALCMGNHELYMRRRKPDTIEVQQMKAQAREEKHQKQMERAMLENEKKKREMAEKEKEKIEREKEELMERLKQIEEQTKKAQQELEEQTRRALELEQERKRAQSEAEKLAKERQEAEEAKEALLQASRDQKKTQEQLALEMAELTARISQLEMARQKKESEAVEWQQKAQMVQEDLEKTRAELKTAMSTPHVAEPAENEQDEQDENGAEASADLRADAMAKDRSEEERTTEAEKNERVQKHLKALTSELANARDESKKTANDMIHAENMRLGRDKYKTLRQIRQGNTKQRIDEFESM
Sequence of LgBiT-MSN(T588D) and SmBit-CD44 (P26038 whole entry T558D): as the sequence (P26038 whole entry) above, with T558D counted along it
Sequence of MSN–CD44 interaction (P26038 1-345): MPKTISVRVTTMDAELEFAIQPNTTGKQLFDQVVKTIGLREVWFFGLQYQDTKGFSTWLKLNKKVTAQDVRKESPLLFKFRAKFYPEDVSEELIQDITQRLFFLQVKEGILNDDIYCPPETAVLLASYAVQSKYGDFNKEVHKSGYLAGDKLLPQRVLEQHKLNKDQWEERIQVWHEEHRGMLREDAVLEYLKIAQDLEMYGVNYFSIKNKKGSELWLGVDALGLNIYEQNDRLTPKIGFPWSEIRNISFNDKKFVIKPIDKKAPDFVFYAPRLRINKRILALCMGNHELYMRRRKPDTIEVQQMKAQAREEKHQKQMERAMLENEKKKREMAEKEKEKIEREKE
Sequence of MSN (P26038 1-345): as above
Sequence of MSN FERM domain (P26038 1-345): as above

Molecule `Nc1ccc(C(=O)Nc2ccc(-c3nc4ccc(NC(=O)c5ccc(N)cc5)cc4s3)cc2)cc1.O=C(O)C(F)(F)F.O=C(O)C(F)(F)F` [Compound 1, 4-amino-N-(4-(6-(4-aminobenzamido)benzo[d]thiazol-2-yl)phenyl)benzamide bis(2,2,2-trifluoroacetate)] showed a Kd at MSN FERM domain of 4200 nM. Also, the IC50 against MSN–CD44 interaction is 5000 to 20000 nM; in data set [1] (setting [7]) it was roughly 600 nM; in data set [1] (IC50, NanoBiT bioluminescence assay, HEK293 cells, 2 independent experiments), 570 nM and 690 nM. For the same molecule, in [2], the “activity in GST-pulldown assay” value is reported as “active”. Further, the “av. ΔTm of MSN compared to DMSO alone” value on MSN (at 20 μM) is 1–2 °C.

On to `COc1ccccc1C(=O)Nc1ccc(-c2nc3ccccc3[nH]2)cc1` [Compound 2, N-(4-(1H-benzo[d]imidazol-2-yl)phenyl)-2-methoxybenzamide], for which the “solubility in aqueous/PBS buffer” value in [3] was “low solubility”. Further, the Kd at MSN FERM domain is 700 nM. The IC50 at MSN–CD44 interaction was 5000 to 20000 nM; in data set [1] (setting [7]) it was roughly 200 nM. For the same molecule, the “activity in GST-pulldown assay” value in data set [2] is recorded as “active”. For the same molecule, the “av. ΔTm of MSN compared to DMSO alone” value on MSN (at 20 μM) was 1–2 °C.

In the case of `COc1ccc(C(=O)Nc2ccc(-c3nc4ccccc4[nH]3)cc2)c(OC)c1` [Compound 2a, N-(4-(1H-benzo[d]imidazol-2-yl)phenyl)-2,4-dimethoxybenzamide], the “activity in the counter screen” value at SYK-FCER1G is listed as “no activity”. Further, the “solubility in aqueous/PBS buffer” value in data set [3] is on record as “improved solubility”. Also, the “increase in potency relative to compound 2” value at MSN–CD44 interaction turned out to be 8 fold. Moreover, the “activity in GST-pulldown assay” value in [2] is listed as “able to inhibit”. Moreover, the “av. ΔTm of MSN compared to DMSO alone” value on MSN (at 50 μM) worked out at 1.3 °C.

For the molecule `O=C(Nc1ccc(-c2nc3ccccc3[nH]2)cc1)c1cccc(Cl)c1` [Compound 2b, N-(4-(1H-benzo[d]imidazol-2-yl)phenyl)-3-chlorobenzamide], the “activity in the counter screen” value at SYK-FCER1G is listed as “no activity”. Further, the “solubility in aqueous/PBS buffer” value in data set [3] is reported as “improved solubility”. Further, the “increase in potency relative to compound 2” value at MSN–CD44 interaction is reported as 2 fold. The “activity in GST-pulldown assay” value in [2] is on record as “able to inhibit”. Moreover, at MSN (at 50 μM), the “av. ΔTm of MSN compared to DMSO alone” value worked out at 1.2 °C.

For the molecule B1, the binding result in [4] and in [5] was “binds” throughout.

On to B2, for which the “fold higher concentration than wild type needed to inhibit” value in data set [6] was found to be 10 fold.

For B3, the “fold higher concentration than wild type needed to inhibit” value in data set [6] was 10 fold.

The Kd is the constant that tells how readily two partners part at equilibrium. What is called IC50 is the concentration needed to halve the response being measured. A higher IC50 goes with weaker potency.
